SMILES strings stand for the structures.

The data set can be described thus: Toxicity liver stage against HepG2, at 10uM. Details: test concentration 10 uM, cell line HepG2-A16-CD81EGFP. The data set is classed as cell-based. As to conditions: human, HepG2-A16-CD81EGFP cells; read-out: INHIBITION
The gist of the method:
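Uninfected HepG2-A16-CD81EGFP cells, 3 × 10^3 per well, 1536-well, plated on prespotted compound at 10 μM final, parasite-free screening media added to match infected plates; puromycin 10 μM positive, DMSO 0.5% negative; run in parallel with 48 h PbLuc assay at 37 °C, 5% CO2; viability by CellTiter-Glo luminescence, normalized to controls.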
As for `O=C(C[S+]([O-])Cc1cccc(Cl)c1)NC1CCCC1` (stereo not given), the cytotoxicity at 10 µM is 0.808%.

In the case of `CC(Oc1cc(Cl)cc(Cl)c1)C(=O)NCCOCC(N)=O` (stereo not given), the cytotoxicity at 10 µM was -5.82%.

For `CN(CCSc1ccccc1)C(=O)C(c1cccnc1)N1CCOCC1` (stereo not given), the cytotoxicity at 10 µM turned out to be 4.94%.

On to `CCc1ccc(CNC(=O)NCc2nnc3n2CCC3)s1`, for which the cytotoxicity at 10 µM came to 2.12%.

With `COC1CCC[C@@H]2CN(Cc3csc(C)n3)C[C@H]12` (stereo not given in full), the cytotoxicity at 10 µM was -110%.

In the case of `O=C(c1ccc(-c2ccc(O)nc2)s1)N1CCSCC1`, the cytotoxicity at 10 µM turned out to be 3.96%.

For the compound `CCN(CC)C(=O)Cn1cc(C(=O)NCCCc2scnc2C)nn1`, the cytotoxicity at 10 µM was -7.38%.

Turning to `Cc1cnc(C(=O)N2CCC3(CC2)CN(c2ccccn2)CCO3)cn1`, the cytotoxicity at 10 µM was -80.2%.

`Fc1ccc(CN2CCCC(c3cc4ncccc4[nH]3)C2)cc1` (stereo not given): the cytotoxicity at 10 µM was -1.87%.

Take `CC(C)N1CCOCC2(CCCN(C(=O)CCc3cccnc3)C2)C1` (stereo not given): the cytotoxicity at 10 µM was determined as 2.66%.

In the case of `Cc1nc(C2CCCNC2)cc(N(Cc2c(C)nn(C)c2C)C2CC2)n1` (stereo not given), the cytotoxicity at 10 µM is -7.23%.

For `CC(=O)N(Cc1noc(C)n1)C1CCN(CCOc2ccccc2)C1` (stereo not given), the cytotoxicity at 10 µM is -2.04%.

Take `Cc1cc(C2CCCN(Cc3noc(Cc4ccccc4)n3)C2)n[nH]1` (stereo not given): the cytotoxicity at 10 µM turned out to be 3.65%.

For `O=C(NC1(C(=O)O)CCCC1)C1Cc2cc(F)ccc2O1` (stereo not given), the cytotoxicity at 10 µM was -0.183%.

Consider `CN(C)CC(=O)Nc1ccc(C(=O)N(C)CCc2cn[nH]c2)cc1`, for which the cytotoxicity at 10 µM is 2.2%.

Turning to `C1CN(CC2CC2)C(COCC2CC2)c2nnn(CC3CC3)c21` (stereo not given), the cytotoxicity at 10 µM is -3.66%.

As for `Cc1cc(C(F)(F)F)c2c(C3CCCN(C(=O)C4CC4)C3)noc2n1` (stereo not given), the cytotoxicity at 10 µM was -25.1%.

In the case of `COc1ccc(-c2nnc(CN3CCCC3Cn3cncn3)o2)cc1` (stereo not given), the cytotoxicity at 10 µM is 3.02%.

Take `O=C(NCCNc1ccccn1)NC1CCOC2(CCCCC2)C1` (stereo not given): the cytotoxicity at 10 µM is -8.8%.

Turning to `CC(C)c1nnc2n1CC(CNCc1nnc(C(C)(C)C)o1)CC2` (stereo not given), the cytotoxicity at 10 µM was -21.6%.

For `CCCc1nc(C)cc(N2CCC3(CCC(=O)N(CCCO)C3)CC2)n1`, the cytotoxicity at 10 µM is -5.81%.

For `CC(C)c1ncc(CN2C[C@@H](CN3CCCC3)[C@@H](CO)C2)cn1`, the cytotoxicity at 10 µM was -7.3%.

For `NC(=O)c1ccccc1Oc1cnc(C2CCCN2)cn1` (stereo not given), the cytotoxicity at 10 µM worked out at 0.288%.

As for `CCCN1CCC(CC(=O)N2CCC(C(O)c3nccn3C)CC2)CC1` (stereo not given), the cytotoxicity at 10 µM was -1.13%.

On to `CN(Cc1nc2ccccc2[nH]1)C(=O)CN(C)c1ccc(Cl)cn1`, for which the cytotoxicity at 10 µM was -2.66%.

Consider `Cc1nc(C)n(CC2CCCN2Cc2nc3ccccc3n2C)n1` (stereo not given), for which the cytotoxicity at 10 µM was -2.21%.

Regarding `CC(NC(=O)CCn1cccn1)c1cn(-c2ccccc2)nn1` (stereo not given), the cytotoxicity at 10 µM was found to be 0.554%.

On to `Cc1cc(C(=O)N2CCc3c(CN(C)C)nn(C)c3C2)[nH]n1`, for which the cytotoxicity at 10 µM was -3.25%.

For the compound `COc1cc(C(=O)N(CCC#N)Cc2ccccn2)ccc1C`, the cytotoxicity at 10 µM stood at 11.3%.

Regarding `CC(C)c1ncc(CN2C[C@@H](CN3CCC(CO)CC3)[C@@H](CO)C2)cn1`, the cytotoxicity at 10 µM was found to be 20%.

In the case of `CN1CCN(C)C(CNC(=O)N(C)Cc2ccccc2Cl)C1` (stereo not given), the cytotoxicity at 10 µM was found to be 0.339%.

In the case of `CC(C)n1cnnc1CN(C)C(=O)CCn1cnc2ccccc2c1=O`, the cytotoxicity at 10 µM amounted to 6.4%.

Turning to `O=C(CN1CCN(C(=O)Cc2ccc3c(c2)OCCO3)CC1)NC1CC1`, the cytotoxicity at 10 µM is -2.35%.

Turning to `O=C1CC(c2cccnc2)C2(CCN(S(=O)(=O)C3CC3)CC2)N1` (stereo not given), the cytotoxicity at 10 µM was -2.29%.

`Cn1nc(C#N)c2c1CN(C(=O)c1ccco1)CCC2`: the cytotoxicity at 10 µM was -133%.

For the compound `COC(=O)N1CCC(CNC(=O)C2CC2)CC1`, the cytotoxicity at 10 µM was -2.82%.

In the case of `CC(C)NC(=O)N(C)C1CCN(c2ccccc2Cl)C1=O` (stereo not given), the cytotoxicity at 10 µM is -4.56%.

On to `Cc1cccc(N2CCC(N3CCC4(CN(C)C(=O)O4)C3)CC2)c1C` (stereo not given), for which the cytotoxicity at 10 µM is -11.8%.

On to `Cc1n[nH]c(C2CN(CCCOc3ccc(F)cc3)CCO2)n1` (stereo not given), for which the cytotoxicity at 10 µM is -5.76%.

Consider `CCOc1ncccc1NC(=O)N1CCOCC1C` (stereo not given), for which the cytotoxicity at 10 µM stood at 10.3%.

For the compound `Cn1cnnc1C1CCN(C(=O)Cc2ccc3c(c2)OCCO3)CC1`, the cytotoxicity at 10 µM is -10.4%.

As to `Cc1nc(C)n(CC2CN(CCC(=O)N3CCCCC3)CCO2)n1` (stereo not given), the cytotoxicity at 10 µM was -4.64%.

As to `CC(C)OCCN1CCN(C(=O)c2cc(-n3cccn3)ccn2)CC1`, the cytotoxicity at 10 µM is -0.158%.

For the compound `COCC(=O)N1Cc2nccn2CC(COc2cccnc2)C1` (stereo not given), the cytotoxicity at 10 µM worked out at 5.41%.

Consider `CN(C)c1cc(CNC(=O)c2ccc(F)cc2)ccn1`, for which the cytotoxicity at 10 µM was -22.9%.

In the case of `CCN(CC)c1ccc(C(=O)N2CCCC2Cn2cc(C)cn2)cn1` (stereo not given), the cytotoxicity at 10 µM was -17.2%.

For `CC(=O)NC[C@]1(O)CCN(C(=O)c2ccc(F)c(Cl)c2)C[C@H]1O`, the cytotoxicity at 10 µM came to 1.47%.

For the compound `Cn1c(NC(=O)CNC(=O)C2CCCC2)nc2cc(Cl)ccc21`, the cytotoxicity at 10 µM was -4.53%.

As to `Cc1[nH]c2ccc(CNC3CCN(Cc4ccccn4)CC3)cc2c1C`, the cytotoxicity at 10 µM amounted to 3.97%.

On to `Nc1nccnc1C(=O)NC1CCCN(Cc2c(F)cccc2F)C1` (stereo not given), for which the cytotoxicity at 10 µM was -2.14%.

As for `NS(=O)(=O)c1ccc(NCc2ccccc2)cc1C(F)(F)F`, the cytotoxicity at 10 µM came to 3.85%.

Regarding `CS(=O)(=O)N[C@@H]1CN(C(=O)c2cccnc2)[C@@H]2CCCO[C@@H]21`, the cytotoxicity at 10 µM is -81.8%.

For the compound `CCn1nc(C)c2c1cnn2CCNS(=O)(=O)c1ccccc1`, the cytotoxicity at 10 µM came to 6.28%.

As to `O=C(Nc1ccc(F)cc1)N1CCN(Cc2noc(C3CC3)n2)CC1`, the cytotoxicity at 10 µM was -18.1%.

Take `CC(C)N1CCOCC2(CCCN(C(=O)c3cn(C)cn3)C2)C1` (stereo not given): the cytotoxicity at 10 µM came out at 1.88%.

Take `Cc1cnc(C(NC(=O)NCc2nc(C3CC3)no2)C2CC2)s1` (stereo not given): the cytotoxicity at 10 µM is 4.34%.

In the case of `Cc1nc(CN2CCC(c3nc4ccccc4n3C)CC2)co1`, the cytotoxicity at 10 µM came out at 13.5%.

With `CNC(=O)CN1CCC(c2nn(C)c(=O)n2-c2ccccc2)CC1`, the cytotoxicity at 10 µM is -14%.

As for `O=C(Nc1cccn(CC(F)(F)F)c1=O)c1ccncc1F`, the cytotoxicity at 10 µM came to 0.315%.

Consider `CN(C)c1nc(N)nc(CN2CCC(c3nc4ccccc4o3)CC2)n1`, for which the cytotoxicity at 10 µM is -6.9%.

In the case of `OC(CNCc1nnc2ccccn12)c1ccc2c(c1)OCO2` (stereo not given), the cytotoxicity at 10 µM was found to be 5.79%.

Turning to `CCc1nccn1-c1cncc(C2CCCN2Cc2ccccn2)n1` (stereo not given), the cytotoxicity at 10 µM is -3.47%.

Regarding `O=C1COC2(CCN(CC3CC3)CC2)CN1c1cncnc1`, the cytotoxicity at 10 µM was -1.87%.

`CN(C)C(=O)N1CCC2(CC1)NC(=O)c1ccccc12`: the cytotoxicity at 10 µM was -10.1%.

In the case of `Cc1oc(C(=O)O)cc1S(=O)(=O)Nc1cc(Cl)ccc1F`, the cytotoxicity at 10 µM is -12%.

`Cc1cc(CC(=O)N2CCN(CC3CC3)[C@@H]3CS(=O)(=O)C[C@@H]32)ccc1F`: the cytotoxicity at 10 µM worked out at 5.17%.

On to `CC(=O)c1cccc(NS(=O)(=O)c2cc(C)c(C(=O)O)s2)c1`, for which the cytotoxicity at 10 µM was determined as 0.178%.

With `Cc1nc(C)c(CN(C)C2CCN(C(=O)OC(C)(C)C)CC2)s1`, the cytotoxicity at 10 µM was 3.51%.

Regarding `CCS(=O)(=O)N1C[C@@H](c2ccccc2)[C@@]2(CCNC2=O)C1`, the cytotoxicity at 10 µM is -108%.

`Cn1ccnc1CN1CCCN(C(=O)c2ccc3c(c2)COC3)CC1`: the cytotoxicity at 10 µM is -10.9%.

Regarding `Cc1cc(C)n(CC(=O)Nc2cc(-c3ccncc3)[nH]n2)n1`, the cytotoxicity at 10 µM was -5.77%.

With `CC(C)NC(=O)C1CN(Cc2ccsc2)Cc2ccnn2C1` (stereo not given), the cytotoxicity at 10 µM was -5.03%.

With `CN1CCCCC1c1nc(Cc2cccc(F)c2)no1` (stereo not given), the cytotoxicity at 10 µM was -161%.

For `Fc1ccc(CN2CCC(c3n[nH]c4nccnc34)CC2)cc1F`, the cytotoxicity at 10 µM was -11.8%.

With `CCc1nccn1C1CCCN(C(=O)c2ccc(NC3CC3)nc2)C1` (stereo not given), the cytotoxicity at 10 µM is -11.3%.

For `Cc1cnc(C(=O)N2C[C@@H]3CC[C@H]2CN(S(=O)(=O)N(C)C)C3)cn1`, the cytotoxicity at 10 µM was -6.77%.

In the case of `Cc1nc(C)n(CC2CCCN(CC(=O)Nc3cc(C)on3)C2)n1` (stereo not given), the cytotoxicity at 10 µM is -3.1%.

As for `CCc1cc(N2CCC(N3CCSCC3)CC2)n2nccc2n1`, the cytotoxicity at 10 µM amounted to 0.998%.

Turning to `COCc1nnc(C(=O)N2CCC(N3CCCCC3)CC2)o1`, the cytotoxicity at 10 µM worked out at 10.2%.

Regarding `Cc1c(-c2cc(C(F)(F)F)nc(N3CCC(N)CC3)n2)cnn1C`, the cytotoxicity at 10 µM came out at 6.14%.

As to `OCc1ccc(CNc2ccccc2CN2CCC(O)CC2)o1`, the cytotoxicity at 10 µM stood at 1.85%.

For `Cc1nc(CN(C)Cc2cc3c(cc2OC(F)F)OCO3)oc1C`, the cytotoxicity at 10 µM was found to be 2.22%.

With `O=C(C[C@@H]1COC[C@H]2CN(C3CCCC3)C[C@@H]12)NCc1cccnc1`, the cytotoxicity at 10 µM was found to be 6.84%.

Take `CN(Cc1nnc2n1CCC2)C(=O)c1ccc2c(c1)OCCCO2`: the cytotoxicity at 10 µM is -8.68%.

Turning to `Cc1ccc(C(=O)O)cc1S(=O)(=O)Nc1nn(-c2ccccc2)cc1C`, the cytotoxicity at 10 µM was -8.84%.

Turning to `Cc1cc(CN(C)C(=O)c2cccc(N3CCCC3=O)c2)no1`, the cytotoxicity at 10 µM worked out at 0.376%.

Regarding `COc1ccc(CN2CC[C@H]3[C@H]2CCN3C(=O)c2cnn(C)c2)cc1`, the cytotoxicity at 10 µM turned out to be 7.9%.

As for `Cc1ccc(NC2CCN(C(=O)Cc3cccs3)CC2)nn1`, the cytotoxicity at 10 µM is -6.8%.

Take `CC(=O)N1CC2(CCN(c3ccc4ccccc4n3)CC2)CC1C(=O)O` (stereo not given): the cytotoxicity at 10 µM worked out at 5.33%.

As for `O=C(O)C1CCCN(C(=O)CCn2ccc3c(Cl)cccc32)C1` (stereo not given), the cytotoxicity at 10 µM was 11%.

As for `CC(C)(C)C(=O)NCCCn1cncn1`, the cytotoxicity at 10 µM was -9.46%.

With `CC1N(CC2CC2)C(=O)COC12CCN(C(=O)c1cnccn1)CC2` (stereo not given), the cytotoxicity at 10 µM was -2.57%.

For `O=C(Nc1ccc(I)cc1C(=O)NCCN1CCOCC1)c1ccco1`, the cytotoxicity at 10 µM is 0.512%.

With `O=C(c1ccoc1)N(Cc1ccncc1)C1CC1`, the cytotoxicity at 10 µM was determined as 1.45%.

In the case of `Cc1nc(Cn2cncc(Br)c2=O)no1`, the cytotoxicity at 10 µM is -12.2%.

The record behind these values is ChEMBL document CHEMBL4513216, “Probing the Open Global Health Chemical Diversity Library for Multistage-Active Starting Points for Next-Generation Antimalarials” (ACS Infect Dis, 2020).
